# The campaign covered roughly 360,000 compounds. About 3,600 (1%) were called active. The sample holds actives, similar compounds and a random draw of the others, so the mix is not that of the screen.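 Rule for the calls: active = activation above the mean activation of all test compounds in the run plus 3 SD (cut at about 38% in these data); inactive = the rest.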
# Molecular target: Trace amine-associated receptor 1 (Homo sapiens) (UniProt Q96RJ0)
# Experiment: activators of TAAR1 calcium mobilization – Fluo-8 calcium fluorescence, CHO RD-HGA16 cells, primary screen (AID 624467)
# Details: CHO RD-HGA16 TAAR1, Fluo-8 calcium fluorescence; at 3 µM; stronger effect = higher value; vehicle wells 0%, saturating PEA agonist 100%
# Summary of the method: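 System: CHO RD-HGA16 cells carrying human TAAR1 plus Gα16; Incubation: 17-24 h seeding, 75 min 37 °C dye, 30 min RT; Measured by: Fluo-8 fluorescence, 5 s baseline then 140 s kinetic read; Control set: DMSO and PEA EC100; Replication: single well for each compound.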
# Sequence of Trace amine-associated receptor 1 (Homo sapiens) (Q96RJ0 whole entry, looked up): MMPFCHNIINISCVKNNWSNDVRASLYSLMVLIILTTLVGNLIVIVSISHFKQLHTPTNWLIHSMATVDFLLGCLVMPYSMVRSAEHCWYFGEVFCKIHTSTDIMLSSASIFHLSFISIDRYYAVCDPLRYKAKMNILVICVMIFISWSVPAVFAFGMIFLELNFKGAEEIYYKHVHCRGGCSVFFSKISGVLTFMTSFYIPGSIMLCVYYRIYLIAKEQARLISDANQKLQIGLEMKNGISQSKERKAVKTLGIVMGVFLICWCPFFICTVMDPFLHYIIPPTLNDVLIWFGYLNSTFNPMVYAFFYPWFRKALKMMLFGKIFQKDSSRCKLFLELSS
row,Compound,activation
1,Cc1cc(NCCc2c[nH]c3ccccc23)ccc1Oc1cccnc1,-0.68% (inactive)
2,COc1ccc(CNC(=O)COC(=O)C2=Cc3ccccc3OC2)cc1,43.4% (active)
3,CC(NC(=O)C(=O)NN=C1CCC(C(C)(C)C)CC1)c1ccccc1 (centres undefined),-1.32% (inactive)
4,CC(C)(C)Nc1c(N)c(=O)oc2ccccc12,9.39% (inactive)
5,Cc1c(CN2CCCCC2)c(O)n(CCO)c(=O)c1C#N,11.5% (inactive)
6,O=C(NCCc1ccccc1)C1CC1,20.1% (inactive)
7,COc1ccc(CCN(C)C(=O)C23CC4CC(CC(Cl)(C4)C2)C3)cc1OC,-1.21% (inactive)
8,CN1CCCN(C(=O)C2CCCCC2)CC1,1.26% (inactive)
9,CCOC(=O)N(Cc1ccccc1)C1CC1,3.18% (inactive)
10,CCN(c1ccccc1)S(=O)(=O)c1cccc(C(=O)NCc2ccccc2CN2CCOCC2)c1,5.65% (inactive)
11,COC(=O)[C@@H](Cc1ccccc1)NC(=O)NCCc1ccccc1,-0.6% (inactive)
12,S=C(Nc1cccc(Br)c1)N1CCn2cccc2C1c1cccnc1 (centres undefined),11.1% (inactive)
13,Cc1ccc2oc(=O)ccc2c1,0.04% (inactive)
14,CCCCSc1nc2c(c(=O)n1CC)SC(C)C2 (centres undefined),10% (inactive)
15,O=C(COC(=O)c1ccc(F)cc1)NCC1COc2ccccc2O1 (centres undefined),0.46% (inactive)
16,O=C(NCCc1ccccc1)/C(=C\c1ccc([N+](=O)[O-])cc1)NC(=O)c1ccccc1,50.3% (active)
17,Cc1ccc(NC(=O)Nc2cc(-c3ccccc3)nn2C)cc1Cl,11.2% (inactive)
18,C=CCNC(=O)COC(=O)CNC(=O)c1cc(Cl)cc([N+](=O)[O-])c1,-0.52% (inactive)
19,CC(=O)c1ccc(S(=O)(=O)NCC2CCN(C(=O)C(=O)c3cccs3)CC2)cc1,6.58% (inactive)
20,Cc1ccc(O)c(NC(=S)NC(=O)COc2ccc(Br)cc2)c1,108% (active)
21,CCOC(=O)N1CCN(C(=O)C[C@H]2C[C@@]3(C(=O)OC)C(=C[C@H](C4CCCC4)O[C@@H]3C)N(Cc3ccccc3)C2=O)CC1,-1.14% (inactive)
22,COc1cccc(NC(=O)Nc2nnc(N3CCCCC3C)s2)c1 (centres undefined),0.7% (inactive)
23,CCc1cc(=O)oc2c(C)c(OCC(=O)NCCN3CCOCC3)ccc12,2.36% (inactive)

row,Compound,activation
1,CC(C)(C)NC(=O)c1cccc(NC(=O)Cc2ccc(Br)cc2)c1,2.23% (inactive)
2,Nc1[nH]c(C(=O)c2ccccc2)c(-c2ccc(Cl)cc2Cl)c1C(=O)c1ccccc1,1.29% (inactive)
3,COc1ccc2c(c1)OC(O)(C(F)(F)C(F)F)CC2=O (centres undefined),56.3% (active)
4,O=[N+]([O-])c1ccccc1N/N=C1\CCc2ccccc21,-0.37% (inactive)
5,COc1ccc(CNC(=O)c2ccc(-c3cccnc3)c3ccoc23)cc1OC,19.1% (inactive)
6,NC(c1csc(NC(=O)Nc2cccc(C(F)(F)F)c2)n1)C1CCCCC1 (centres undefined),39% (active)
7,COC(=O)Cc1nnn2c1[C@H](C)[C@H](c1ccccc1[N+](=O)[O-])OCC2,1.43% (inactive)
8,CCn1cc(CN2CCC(C(=O)Nc3cccc(-c4cccc(Cl)c4)c3)CC2)c(C)n1,19.7% (inactive)
9,Cc1cc2c(nc1C)CCCN2C,0.42% (inactive)
10,C/C(=N\NC(=O)CNC(=O)C(c1ccccc1)c1ccccc1)c1ccc(C)cc1,-0.46% (inactive)
11,COc1ccc(-n2cc(CNC3CCOCC3)c(-c3cccc(F)c3)n2)cc1,7.84% (inactive)
12,Cc1nc(-c2ccc(Cl)cc2)sc1C1(C)CC(c2ccccc2F)=NO1 (centres undefined),-1.12% (inactive)
13,COC(=O)C1=C(C)N(Cc2cccc(C(F)(F)F)c2)C(=NCc2ccccc2)NC1c1ccccc1C(F)(F)F (centres undefined),1.05% (inactive)
14,O=C1C2(c3ccccc3)CN(CCCO)CC1(c1ccccc1)CN(CCCO)C2,2.41% (inactive)
15,COC(=O)Cc1csc(Nc2c(C)n(C)n(-c3ccccc3)c2=O)n1,7.82% (inactive)
16,COc1ccc(-c2ccc3c(n2)CCCN3S(=O)(=O)c2ccc(C)cc2)cc1,1.61% (inactive)
17,CCc1ccc(N2CC(O)=C(c3nc4ccccc4c(=O)[nH]3)C2=N)cc1,7.2% (inactive)
18,CCN(CCN(C)C)C(=O)c1ccc2nc(C)c(N(C)C(=O)CCc3ccccc3)n2c1,1.46% (inactive)
19,Cc1ccc(NC(=O)CC2C(=O)N(Cc3ccccc3)C(=S)N2NC(=O)c2cccc(F)c2)c(C)c1 (centres undefined),9.32% (inactive)
20,O=C(COC(=O)c1cccc(Cl)c1)NC(=O)NCc1ccccc1,2.7% (inactive)
21,COc1ccc(C(=O)NC(=S)NNC(=O)c2c(-c3ccccc3)noc2C)cc1,120% (active)
22,COCCCn1c(SCC(=O)NC2CCCC2)nnc1-c1ccccc1,0.55% (inactive)
23,COc1ccc(/C(N)=N/OC(=O)CCCc2ccccc2)cc1,5.81% (inactive)

row,Compound,activation
1,CCCCC(=O)NNC(=S)NC(=O)C(c1ccccc1)c1ccccc1,137% (active)
2,C=CCN1C(=O)N(Cc2ccccc2)c2ccccc2S1(=O)=O,0.49% (inactive)
3,Cc1ccc2c(c1)N(S(=O)(=O)c1cc(-c3cc(C)no3)ccc1C)CCO2,0.2% (inactive)
4,CCC(c1nnnn1Cc1ccco1)N(CCc1ccccc1)Cc1cc2cccc(C)c2[nH]c1=O (centres undefined),43.8% (active)
5,Cc1cc2cc3c(N)[nH]nc3nc2cc1C,2.1% (inactive)
6,Nc1ncnc2c1ncn2[C@@H]1O[C@H](C(=O)N[C@@H](CCc2ccccc2)C(=O)N2CCCN(Cc3cccs3)CC2)[C@@H](O)[C@H]1O,-0.59% (inactive)
7,NS(=O)(=O)c1ccc(CNC(=S)NC(=O)c2ccco2)cc1,1.56% (inactive)
8,CCCn1c(O)c(CN2CCCC(C)C2)c(C)c(C#N)c1=O (centres undefined),96.4% (active)
9,Cc1cccnc1CCNC(=O)C1CCC(=O)N(Cc2cccc(F)c2)C1 (centres undefined),0.59% (inactive)
10,Cc1cccc(NC(=O)C(C)N2C(=O)C3C4CC(C(Br)C4Br)C3C2=O)c1 (centres undefined),49.9% (active)
11,O=C(NCCCN1CCOCC1)c1cn(-c2ccccc2)nc1-c1ccc(F)cc1,3.53% (inactive)
12,CCCCc1c(-c2ccc(Cl)cc2)ncn1CCc1ccccc1OC,54.2% (active)
13,O=C(NCCC1=CCCCC1)c1ccc(-n2cncn2)cc1,1.68% (inactive)
14,Cc1occc1C(=O)N/N=C/c1ccc(-c2cccc([N+](=O)[O-])c2)o1,4.69% (inactive)
15,CC(C)(C)c1ccc(S(=O)(=O)NCC2CCN(C(=O)C(=O)c3cc4ccccc4o3)CC2)cc1,-0.02% (inactive)
16,O=C(Nc1ccc(Cl)cc1)N1CCc2[nH]c3ccccc3c2C1,50.1% (active)
17,COc1ccc(-c2cc(C(F)(F)F)nc(SCCC(=O)NCc3ccco3)n2)cc1,0.17% (inactive)
18,O=C1CC(Sc2ncn[nH]2)C(=O)N1c1ccccc1 (centres undefined),4.92% (inactive)
19,O=C(N[C@H](Cc1ccccc1)C(=O)N1CCCN(Cc2cccs2)CC1)[C@H]1O[C@@H](n2ccc(=O)[nH]c2=O)[C@H](O)[C@@H]1O,0.87% (inactive)
20,CN(C)C(=O)N1CCN(C(=O)[C@@H](Cc2ccccc2)NC(=O)[C@H]2O[C@@H](n3ccc(N)nc3=O)[C@H](O)[C@@H]2O)CC1,1.21% (inactive)
21,CC(C)(C)n1ncc2c(=O)n(Cc3c(Cl)cccc3Br)cnc21,38.2% (active)
22,COc1cc(OC)c(N2CC(C(=O)Nc3cc(Cl)ccc3N3CCOCC3)CC2=O)cc1Cl (centres undefined),9.38% (inactive)
23,COCCCn1c(Cc2csc(Nc3cccc(Cl)c3)n2)nnc1SCC(=O)OC1CCCCC1,52.8% (active)

row,Compound,activation
1,COc1cccc(-c2nc3nc(C)cc(C)n3c2NC2CCCCC2)c1,1.46% (inactive)
2,CCC(c1nnnn1Cc1ccco1)N(CCc1ccccc1)Cc1cc2ccc(OC)cc2[nH]c1=O (centres undefined),100% (active)
3,CCCCOC(=O)CCCc1ccc([N+](=O)[O-])cc1[N+](=O)[O-],-2.61% (inactive)
4,O=C(NN=Cc1ccco1)C(=O)Nc1ccc(Cl)c([N+](=O)[O-])c1,1.63% (inactive)
5,C[C@H](O)[C@@H]1C(=O)N2CCc3c([nH]c4ccccc34)[C@@H]2C[C@@H]1N(C)C(=O)Nc1ccc(F)cc1,9.88% (inactive)
6,CN1CCCc2nc(-c3ccccc3)ccc21,1.31% (inactive)
7,CC1CCN(c2c(NCc3ccc(C(=O)NCc4ccccc4)cc3)c(=O)c2=O)CC1,0.05% (inactive)
8,O=C(NS(=O)(=O)c1cccs1)[C@H]1O[C@@H](n2ccc(=O)[nH]c2=O)[C@H](O)[C@@H]1O,0.38% (inactive)
9,CCCOc1ccc(N2C(=O)CC(N(CCc3ccc(S(N)(=O)=O)cc3)C(C)=O)C2=O)cc1 (centres undefined),1.5% (inactive)
10,COc1cccc(CN(C)C(=O)CC[C@H]2O[C@@H](n3cnc4c(NC(=O)c5ccccc5)ncnc43)[C@H](O)[C@@H]2O)c1,0.18% (inactive)
11,O=C(CCNC(=O)Cn1ccc2ccccc2c1=O)NCCC1=CCCCC1,1.79% (inactive)
12,Cc1ccccc1-c1nc(CS(=O)(=O)CC(=O)N2CCc3ccccc3C2)c(C)o1,45.5% (active)
13,CC(C)(C)NCc1cc(Br)ccc1OC1CCCC1,1.46% (inactive)
14,O=C(O)C1C2C=CC(O2)C1C(=O)NCCc1cccc(Cl)c1 (centres undefined),76.8% (active)
15,Cc1ccc(NC(=O)c2cnc(SCC(=O)NCC3CCCO3)n(C)c2=O)cc1 (centres undefined),1.71% (inactive)
16,C=CCOc1ccccc1/C=N/NC(=O)Cc1ccccc1,3.06% (inactive)
17,CC(C)C(=O)Nc1ccc2c(c1)oc1ccccc12,6.67% (inactive)
18,CCCCc1c(-c2ccc(Br)cc2)ncn1CCc1ccccc1OC,48% (active)
19,NC(=O)Nc1ccccc1C(=O)NCCc1ccccc1,10.1% (inactive)
20,C[C@H](O)[C@@H]1C(=O)N2CCc3c([nH]c4c(-c5ccc6c(c5)OCO6)cccc34)[C@@H]2C[C@@H]1N(C)C(=O)c1ccco1,14.6% (inactive)
